Laboratory results as given in ChEMBL document CHEMBL3351277, “Discovery and structure-activity relationship studies of irreversible benzisothiazolinone-based inhibitors against Staphylococcus aureus sortase A transpeptidase” (Bioorg Med Chem, 2014).
≈ marks a conversion by molar mass, not a printed value. Calls of active or inactive are those of the source. The calls are words filed in the database; no cut-off is given here.

Key:
Sortase A = target: T1, Sortase A (Staphylococcus aureus, UniProt Q9S446); test: Inhibition of Staphylococcus aureus sortase A using dabcyl-QALPETGEE-edans as substrate incubated for 1 hr prior to substrate addition measured at 1 min interval for 1 hr by FRET analysis
T1 sequence (Q9S446 whole entry): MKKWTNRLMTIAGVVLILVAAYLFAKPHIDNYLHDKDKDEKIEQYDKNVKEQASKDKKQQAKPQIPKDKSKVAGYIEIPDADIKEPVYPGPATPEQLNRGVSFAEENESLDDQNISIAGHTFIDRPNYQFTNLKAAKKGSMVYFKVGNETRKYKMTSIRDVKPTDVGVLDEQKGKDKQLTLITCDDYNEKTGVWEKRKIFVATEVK
How it was run: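 Recombinant S. aureus SrtA catalytic domain (residues 1–59 deleted, C-terminal His6; E. coli BL21(DE3), Ni-NTA then gel filtration), 10 µM, preincubated 1 h at 37 °C with increasing inhibitor concentrations in 50 mM Tris-HCl pH 7.5, 5 mM CaCl2, 150 mM NaCl; then 20 µM substrate added. Fluorescence (ex 350/em 495 nm) read each minute for 1 h; progress curves constructed for IC50.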

Escherichia coli = test: Antibacterial activity against Escherichia coli ATCC 25922 after 24 hrs by broth dilution method; format: functional; conditions: ATCC 25922, 24 h
How it was run: (§1)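 Broth microdilution, 0.1–500 µg/mL in Mueller Hinton broth for S. aureus and S. epidermidis and Luria Bertani broth for E. coli. Inoculum was log-phase culture at OD600 0.1, incubated 24 h at 37 °C, with growth read as A600. Triplicates, repeated three times.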

[1] = Cytotoxicity against Swiss mouse NIH/3T3 cells after 48 hrs by MTT assay; format: cell-based; conditions: NIH3T3, 48 h
How it was run: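 NIH 3T3 fibroblasts were seeded in DMEM with 10% FCS and rested 24 h, then exposed to graded compound concentrations for 48 h. Medium was replaced with phenol-red-free medium plus 1 mM MTT for 3 h, then 1% SDS–HCl was added for 4 h. A570 was read. IC50 was the 50% proliferation inhibition versus untreated control, from nonlinear dose–response regression.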

[2] = system: Staphylococcus epidermidis; test: Antibacterial activity against Staphylococcus epidermidis ATCC 12228 after 24 hrs by broth dilution method; format: functional; conditions: ATCC 12228, 24 h; how it was run: as §1
Staphylococcus aureus = test: Antibacterial activity against Staphylococcus aureus ATCC 25904 after 24 hrs by broth dilution method; format: functional; conditions: ATCC 25904, 24 h; how it was run: as §1
[3] = target: T2, Sortase A (Staphylococcus aureus) (UniProt Q9S446); test: Irreversible binding affinity to Staphylococcus aureus sortase A by 15N-1H HSQC NMR spectroscopy
T2 sequence (whole entry): T1 sequence (Q9S446 whole entry)
How it was run: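 2D 15N–1H HSQC used 15N-labelled SrtAΔN59-6His (E. coli BL21(DE3), M9 with 15N-ammonium) at 0.3 mM. Buffer was 20 mM sodium acetate, 50 mM NaCl, 10 mM CaCl2, pH 6.0, 6% D2O. Inhibitor (100 mM stock in DMSO-d6) was added stepwise with a spectrum after each addition. Reversibility was checked by HSQC after dialysis against NMR buffer (100-fold dilution).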

| SMILES | IC50 (Sortase A; read-out: IC50) | MIC (Escherichia coli) | IC50 [1] | MIC [2] | MIC (Staphylococcus aureus) | Activity [3] | IC50 (Sortase A) |
| --- | --- | --- | --- | --- | --- | --- | --- |
| CC12CC3CC(C)(C1)CC(NC(=O)CCn1sc4cccc(F)c4c1=O)(C3)C2 | 4.07 µM | > 1240 µM | 9.89 µM | 2.48 µM (≈ 0.998 µg/mL) | 39.7 µM (≈ 16 µg/mL) |  |  |
| O=C(O)CCn1sc2ccccc2c1=O | 12.8 µM | 71.7 µM (≈ 16 µg/mL) | 21.8 µM | 287 µM (≈ 64 µg/mL) | 287 µM (≈ 64 µg/mL) |  |  |
| O=C(Cn1sc2ccccc2c1=O)NC12CC3CC(CC(C3)C1)C2 | 6.11 µM | > 1500 µM | 1.27 µM | 1.46 µM (≈ 0.5 µg/mL) | 2.92 µM (≈ 1 µg/mL) | Active |  |
| CC12CC3CC(C)(C1)CC(NC(=O)CCn1sc4ccccc4c1=O)(C3)C2 | 4.62 µM | > 1300 µM | 4.23 µM | 20.8 µM (≈ 8 µg/mL) | 20.8 µM (≈ 8 µg/mL) |  |  |
| COC(=O)C12CC3CC(CC(N)(C3)C1)C2.Cl |  | > 2030 µM | 2290 µM | > 2030 µM | > 2030 µM |  | Not Active |
| Cl.NC12CC3CC(CC(C3)C1)C2 [AMANTADINE HYDROCHLORIDE] |  | > 2660 µM | 2290 µM | > 2660 µM | > 2660 µM |  | Not Active |
| O=C(CN1Cc2ccccc2C1=O)NC12CC3CC(CC(C3)C1)C2 |  | > 1540 µM | 263 µM | > 1540 µM | > 1540 µM |  | Not Active |
| CC12CC3CC(C)(C1)CC(NC(=O)Cn1sc4ccccc4c1=O)(C3)C2 | 4.99 µM | > 1350 µM | 4.09 µM | 43.2 µM (≈ 16 µg/mL) | 86.4 µM (≈ 32 µg/mL) |  |  |
| O=C(CCn1sc2cccc(F)c2c1=O)NC12CC3CC(CC(O)(C3)C1)C2 | 6.26 µM | > 1280 µM | 1.34 µM | 164 µM (≈ 64 µg/mL) | 164 µM (≈ 64 µg/mL) |  |  |
| CC12CC3(C)CC(O)(C1)CC(NC(=O)CCn1sc4ccccc4c1=O)(C2)C3 | 7.06 µM | > 1250 µM | 7.52 µM | 40 µM (≈ 16 µg/mL) | 40 µM (≈ 16 µg/mL) |  |  |
| O=C(CCn1sc2cccc(F)c2c1=O)NNC(=O)C12CC3CC(CC(C3)C1)C2 | 3.39 µM | > 1200 µM | 1.67 µM | 19.2 µM (≈ 8 µg/mL) | 38.3 µM (≈ 16 µg/mL) |  |  |
| O=C(CCn1sc2ccccc2c1=O)NC12CC3CC(CC(O)(C3)C1)C2 | 6.44 µM | > 1340 µM | 7.13 µM | 85.9 µM (≈ 32 µg/mL) | 43 µM (≈ 16 µg/mL) |  |  |
| COC(=O)C12CC3CC(CC(NC(=O)CCn4sc5ccccc5c4=O)(C3)C1)C2 | 5.08 µM | > 1210 µM | 12.1 µM | 19.3 µM (≈ 8 µg/mL) | 38.6 µM (≈ 16 µg/mL) |  |  |
| CC12CC3(C)CC(O)(C1)CC(NC(=O)CCn1sc4cccc(F)c4c1=O)(C2)C3 | 3.96 µM | > 1190 µM | 2.17 µM | 38.2 µM (≈ 16 µg/mL) | 38.2 µM (≈ 16 µg/mL) |  |  |
| O=C(CCn1sc2ccccc2c1=O)NNC(=O)C12CC3CC(CC(C3)C1)C2 | 4.22 µM | > 1250 µM | 12.2 µM | 10 µM (≈ 4 µg/mL) | 20 µM (≈ 8 µg/mL) |  |  |
| CC12CC3(C)CC(O)(C1)CC(NC(=O)Cn1sc4ccccc4c1=O)(C2)C3 | 3.87 µM | > 1290 µM | 1.33 µM | 20.7 µM (≈ 8 µg/mL) | 20.7 µM (≈ 8 µg/mL) |  |  |
| C=CS(=O)(=O)c1ccccc1 [(ETHENYLSULFONYL)BENZENE] |  | > 2960 µM | 7.91 µM | > 2960 µM | > 2960 µM |  |  |
| COC(=O)C12CC3CC(CC(NC(=O)CCn4sc5cccc(F)c5c4=O)(C3)C1)C2 | 5.06 µM | > 1160 µM | 8.02 µM | 18.5 µM (≈ 8 µg/mL) | 37 µM (≈ 16 µg/mL) |  |  |
| O=C(CCn1sc2cccc(F)c2c1=O)NC12CC3CC(CC(C3)C1)C2 | 4.01 µM | > 1340 µM | 0.9 µM | 10.7 µM (≈ 4 µg/mL) | 85.5 µM (≈ 32 µg/mL) |  |  |
| O=C(Cn1sc2ccccc2c1=O)NNC(=O)C12CC3CC(CC(C3)C1)C2 | 3.8 µM | > 1300 µM | 14.4 µM | 10.4 µM (≈ 4 µg/mL) | 41.5 µM (≈ 16 µg/mL) |  |  |
| O=C(CCn1sc2ccccc2c1=O)NC12CC3CC(CC(C3)C1)C2 | 3.81 µM | > 1400 µM | 5.95 µM | 5.61 µM (≈ 2 µg/mL) | 22.4 µM (≈ 8 µg/mL) |  |  |
| CN(C)CCC(=O)c1ccc(Cl)c(Cl)c1 | 16.9 µM | > 1770 µM | 9.71 µM | 56.6 µM (≈ 13.9 µg/mL) | 113 µM (≈ 27.9 µg/mL) |  |  |
